Measured values of several laboratories.
Target: Fibroblast growth factor receptor 4 (FGFR4, Homo sapiens, UniProt P22455)

Structure (SMILES) | read-out | mode | technique | concentration | measurement | result
COc1ccc2oc(-c3ccc4nc(N)oc4c3)c/c(=N\c3ccccc3NC(=O)CCN)c2c1 | binding |  |  | 1 µM | remaining binding | 102%
CC(C)S(=O)(=O)c1ccc2nccc(Nc3ccc4sc(C5CCCC5)nc4c3)c2c1 | enzyme activity | inhibitor |  | 1 µM | activity vs control | 108%
C=CC(=O)N1CCC[C@@H](n2nc(-c3ccc(Oc4ccccc4)cc3)c3c(N)ncnc32)C1 | enzyme activity | inhibitor |  | 1 µM | inhibition | 8%
C[C@H]1CC[C@H](n2c3cnccc3c3cnc(Nc4ccc5c(n4)CCN(C(=O)CO)C5)nc32)CC1 | binding |  |  | 1 µM | remaining binding | 100%
CCCCC(=O)Nc1ccc(-c2ccc3ncn(CCC)c(=O)c3c2)cn1 | binding |  | competition with immobilised ligand | 0.5 µM | remaining binding | 100%
C=CC(=O)N1CCC([C@@H]2CCNc3c(C(N)=O)c(-c4ccc(Oc5ccccc5)cc4)nn32)CC1 | cell-free assay |  |  | 1 µM | inhibition | 10%
COc1ccc2[nH]c3c4[nH]c5ccc(OC)cc5c4c4c(c3c2c1)C(=O)NC4=O | binding |  |  | 1 µM | remaining binding | 85%
C1=C/COCc2cc(ccc2OCCN2CCCC2)Nc2nccc(n2)-c2cccc(c2)COC/1 | binding |  |  | 0.1 µM | remaining binding | 100%
